Test results taken from ChEMBL document CHEMBL3525966, “Compartmental and enzyme kinetic modeling to elucidate the biotransformation pathway of a centrally acting antitrypanosomal prodrug” (Drug Metab Dispos, 2013).

How the values were obtained:
[1] = Drug metabolism in sandwich-cultured rat hepatocytes assessed as (Z)-N'-hydroxy-6-(5-(5-((Z)-N'-methoxycarbamimidoyl)pyridin-2-yl)furan-2-yl)nicotinimidamide at 10 uM after 4 hrs of incubation by HPLC-MS/MS analysis; format: ADME, cell-based, Hepatocyte
In short: (§1)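 Sandwich-cultured hepatocytes were used on day 5 (human) or day 4 (rat) and rinsed with warm phenol-red-free DMEM. They were then exposed to 10 µM DB868 (0.1–0.2% DMSO) at 37°C. Medium and methanol/water cell lysates were collected at 0.5, 2, 4 and 24 h. Analytes were quantified by HPLC/MS/MS with deuterated internal standards; protein by Bradford. Replicates: 6 (human) or 4 (rat).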

Cytochrome P450 4F2 = target: T1, Cytochrome P450 4F2 (Homo sapiens, UniProt P78329); experiment: Prodrug conversion assessed as human recombinant CYP4F2-mediated (Z)-N'-hydroxy-6-(5-(5-((Z)-N'-methoxycarbamimidoyl)pyridin-2-yl)furan-2-yl) nicotinimidamide formation at 5 uM after 180 mins incubation by HPLC-UV chromatogram; format: ADME; conditions: recombinant enzyme, 15 min, in the assay text read “15 mins” for “180 mins”
T1 sequence (P78329 whole entry): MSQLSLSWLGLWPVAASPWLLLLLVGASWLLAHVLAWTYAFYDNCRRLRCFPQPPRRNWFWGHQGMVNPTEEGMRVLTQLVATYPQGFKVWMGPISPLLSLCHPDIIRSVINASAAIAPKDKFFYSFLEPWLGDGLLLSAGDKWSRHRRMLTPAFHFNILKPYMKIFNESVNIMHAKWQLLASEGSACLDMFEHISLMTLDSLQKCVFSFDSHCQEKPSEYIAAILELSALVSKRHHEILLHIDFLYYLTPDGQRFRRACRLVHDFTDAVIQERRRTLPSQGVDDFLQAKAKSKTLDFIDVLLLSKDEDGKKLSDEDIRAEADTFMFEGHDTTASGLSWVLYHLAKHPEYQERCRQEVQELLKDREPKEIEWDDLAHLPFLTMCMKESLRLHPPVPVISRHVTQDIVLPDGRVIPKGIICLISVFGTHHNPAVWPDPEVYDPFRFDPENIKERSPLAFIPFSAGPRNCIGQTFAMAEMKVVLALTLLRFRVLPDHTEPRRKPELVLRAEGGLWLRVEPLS
In short: (§2)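 Insect-cell-expressed human or rat P450 (with NADPH-P450 reductase, some also with cytochrome b5) at 0.1 pmol/µL in 100 mM potassium phosphate pH 7.4 with 10 mM MgCl2. DB868 (for M1) or M1 (for M2) was added at 5 µM (0.5% DMSO) and started with 2 mM NADPH. Stopped after 15 min with ice-cold acetonitrile, then HPLC-UV. Duplicate incubations.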

Liver microsome [2] = experiment: Prodrug conversion in human liver microsomes assessed as depletion of compound at 10 uM after 180 mins incubation by HPLC-UV chromatography; format: ADME; conditions: 3 h
In short: (§3)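 HLM or RLM (0.5 mg/mL) were incubated in triplicate in 100 mM phosphate pH 7.4 with 10 mM MgCl2 and an NADPH-regenerating system (1 mM NADP+, glucose 6-phosphate, G6PDH). DB868 was 10 µM. Sampled up to 180 min. Prodrug and metabolites were measured by HPLC-UV at 359 nm and expressed relative to initial prodrug; DB829 LLOQ 50 nM.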

[3] = test system: Trypanosoma brucei rhodesiense; experiment: Antitrypanosomal activity against Trypanosoma brucei rhodesiense STIB900 infected po dosed mouse model; format: functional
[4] = Drug metabolism in sandwich-cultured human hepatocytes assessed as DB829 at 10 uM after 24 hrs of incubation by HPLC-MS/MS analysis; format: ADME, cell-based, Hepatocyte; in short: as §1
Liver microsome [5] = experiment: Prodrug conversion in human liver microsomes assessed as elution time at 10 uM after 180 mins incubation by HPLC-UV chromatography; format: ADME; conditions: 3 h; in short: as §3
Liver microsome [6] = experiment: Drug metabolism in human liver microsomes assessed as (Z)-N'-hydroxy-6-(5-(5-((Z)-N'-methoxycarbamimidoyl)pyridin-2-yl)furan-2-yl nicotinimidamide formation measured per mg of protein by HPLC-MS/MS analysis; format: ADME
In short: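 M1 formation kinetics: HLM or RLM (0.5 mg/mL) in phosphate pH 7.4 with MgCl2, DB868 0.1–100 µM, started with 2 mM NADPH. Run 5 min (HLM) or 10 min (RLM) under initial-rate conditions (<20% consumption) in triplicate. Quantified by HPLC/MS/MS with d6-DB868 internal standard. Fitted to a one-enzyme (HLM) or two-enzyme (RLM) Michaelis–Menten model; Clint = Vmax/Km.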

[7] = Drug metabolism in sandwich-cultured human hepatocytes assessed as (3Z,3'Z)-6,6'-(furan-2,5-diyl)bis(N'-hydroxynicotinimidamide) at 10 uM after 4 hrs of incubation by HPLC-MS/MS analysis; format: ADME, cell-based, Hepatocyte; in short: as §1
Hepatocyte = experiment: Biotransformation in sandwich-cultured human hepatocytes assessed as depletion of compound at 10 uM after 4 hrs of incubation by HPLC-MS/MS analysis; format: ADME, cell-based; in short: as §1
Cytochrome P450 1A2 = target: T2, Cytochrome P450 1A2 (Homo sapiens, UniProt P05177); experiment: Prodrug conversion assessed as human recombinant CYP1A2-mediated (3Z,3'Z)-6,6'-(furan-2,5-diyl)bis(N'-hydroxynicotinimidamide) formation at 5 uM after 180 mins incubation by HPLC-UV chromatogram; format: ADME; conditions: recombinant enzyme, 15 min, in the assay text read “15 mins” for “180 mins”; in short: as §2
T2 sequence (P05177 whole entry): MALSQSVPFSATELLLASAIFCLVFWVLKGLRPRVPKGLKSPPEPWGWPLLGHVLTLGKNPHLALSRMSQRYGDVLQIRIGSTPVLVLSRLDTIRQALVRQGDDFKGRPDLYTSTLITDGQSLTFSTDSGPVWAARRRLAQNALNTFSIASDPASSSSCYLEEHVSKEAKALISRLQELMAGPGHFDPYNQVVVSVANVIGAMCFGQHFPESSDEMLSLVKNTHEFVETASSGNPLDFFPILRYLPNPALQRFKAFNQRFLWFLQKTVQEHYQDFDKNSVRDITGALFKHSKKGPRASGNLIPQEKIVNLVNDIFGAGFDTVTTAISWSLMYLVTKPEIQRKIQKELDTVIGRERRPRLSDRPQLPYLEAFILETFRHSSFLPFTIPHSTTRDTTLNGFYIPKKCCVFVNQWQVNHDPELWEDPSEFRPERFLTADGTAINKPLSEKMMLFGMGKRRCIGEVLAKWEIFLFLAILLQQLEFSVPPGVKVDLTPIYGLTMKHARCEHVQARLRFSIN

[8] = Drug metabolism in sandwich-cultured human hepatocytes assessed as (Z)-6-(5-(5-carbamimidoylpyridin-2-yl)furan-2-yl)-N' methoxynicotinimidamide at 10 uM after 4 hrs of incubation by HPLC-MS/MS analysis; format: ADME, cell-based, Hepatocyte; in short: as §1
[9] = Drug metabolism in sandwich-cultured human hepatocytes assessed as fold increase in DB829 at 10 uM after 2 hrs of incubation by HPLC-MS/MS analysis; format: ADME, cell-based, Hepatocyte; in short: as §1
[10] = Drug metabolism in sandwich-cultured rat hepatocytes assessed as (Z)-6-(5-(5-carbamimidoylpyridin-2-yl)furan-2-yl)-N'methoxynicotinimidamide at 10 uM after 4 hrs of incubation by HPLC-MS/MS analysis; format: ADME, cell-based, Hepatocyte; in short: as §1
Cytochrome P450 3A4 = Cytochrome P450 3A4 (Homo sapiens, UniProt P08684); experiment: Prodrug conversion assessed as human recombinant CYP3A4-mediated (Z)-N'-hydroxy-6-(5-(5-((Z)-N'-methoxycarbamimidoyl)pyridin-2-yl)furan-2-yl) nicotinimidamide formation at 5 uM after 180 mins incubation by HPLC-UV chromatogram; format: ADME; conditions: recombinant enzyme, 15 min, in the assay text read “15 mins” for “180 mins”; in short: as §2
Sequence of Cytochrome P450 3A4 (P08684 whole entry): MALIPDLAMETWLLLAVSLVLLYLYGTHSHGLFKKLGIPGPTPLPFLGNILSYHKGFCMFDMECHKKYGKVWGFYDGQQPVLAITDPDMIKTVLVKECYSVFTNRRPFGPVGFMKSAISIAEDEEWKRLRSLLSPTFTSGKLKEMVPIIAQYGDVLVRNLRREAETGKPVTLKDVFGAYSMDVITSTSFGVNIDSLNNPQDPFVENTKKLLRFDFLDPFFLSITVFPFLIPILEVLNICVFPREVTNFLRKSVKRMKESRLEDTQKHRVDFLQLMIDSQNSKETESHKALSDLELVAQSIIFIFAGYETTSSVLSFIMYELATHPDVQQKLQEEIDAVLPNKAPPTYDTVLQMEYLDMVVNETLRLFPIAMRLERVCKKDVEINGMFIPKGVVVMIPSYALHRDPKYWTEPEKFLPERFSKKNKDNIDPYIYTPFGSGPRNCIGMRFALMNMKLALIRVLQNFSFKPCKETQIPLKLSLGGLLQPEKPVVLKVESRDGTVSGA

Compound: CO/N=C(\N)c1ccc(-c2ccc(-c3ccc(/C(N)=N/OC)cn3)o2)nc1.Cl
- Drug metabolism [1]: metabolite_detected
- Drug metabolism (Cytochrome P450 4F2): metabolite_detected
- Drug metabolism (Liver microsome [2]): 100%
- Activity [3]: 100%
- Drug metabolism [4]: metabolite_detected
- Retention_time (Liver microsome [5]): 18.5 min
- Vmax (Liver microsome [6]): 340 pmol/min
- Drug metabolism [7]: metabolite_detected
- Drug metabolism (Hepatocyte): metabolite_detected
- Drug metabolism (Cytochrome P450 1A2): metabolite_detected
- Drug metabolism [8]: metabolite_detected
- fold change (FC) [9]: 13
- Drug metabolism [10]: metabolite_detected
- Drug metabolism (Cytochrome P450 3A4): metabolite_detected
